Experimental findings from ChEMBL document CHEMBL4765236, “Insights into the Antimicrobial Activity and Cytotoxicity of Engineered α-Helical Peptide Amphiphiles” (J Med Chem, 2016) are described below.

The subject of one data set is Salmonella paratyphi. Briefly: Antibacterial activity against Salmonella paratyphi C CICC 21512 assessed as bacterial growth inhibition incubated for 18 to 24 hrs by microtiter broth dilution method. Format: functional. Particulars: Salmonella enterica, time 18-24 hrs. In outline:
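Log-phase bacteria grown at 37 °C in MHB, diluted to 10^5 CFU/mL, mixed 1:1 with serial peptide dilutions (peptide diluted in 0.01% acetic acid, 0.2% BSA); 37 °C for 18-24 h. MIC read by OD492 as lowest concentration giving no growth; mean of 3-5 independent experiments.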
In general terms: Broth dilution looks for growth in wells or tubes with falling amounts of substance.

Data set [1] concerns RAW264.7. Description: Antiinflammatory activity against mouse RAW264.7 cells assessed as inhibition of LPS-induced nitric oxide production measured after 24 hrs by Griess reagent based ELISA. The following applies: dose 0.5-64 µM. Format: functional, cell-based. In outline:
(§1)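 RAW264.7 cells plated at 1-2 × 10^5 cells/mL and stimulated with 500 ng/mL LPS with or without peptide (0.5-64 µM) for 24 h at 37 °C. Controls were untreated cells and LPS alone. TNF-α in the supernatant measured by ELISA. NO measured by Griess reagent (1% sulfanilamide, 0.1% naphthylethylenediamine, 5% phosphoric acid).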

Another data set concerns Pseudomonas fluorescens. Description: Antibacterial activity against Pseudomonas fluorescens CICC 21620 assessed as bacterial growth inhibition incubated for 18 to 24 hrs by microtiter broth dilution method. Format: functional. Particulars: time 18-24 hrs. The gist of the method:
(§2)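 Log-phase cells (grown overnight at 37 °C, subcultured in MHB) diluted to 10^5 CFU/mL in MHB and mixed 1:1 with serial peptide dilutions prepared in 0.01% acetic acid/0.2% BSA. Incubated 37 °C for 18-24 h. MIC is the lowest concentration giving no growth by OD492. Reported as the average of 3-5 independent experiments.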

Data set [2] relates to Escherichia coli. Description: Antibacterial activity against Escherichia coli O157:H7 CICC 21530 assessed as bacterial growth inhibition incubated for 18 to 24 hrs in presence of 4 mM FeCl3 by microtiter broth dilution method (reference value: 0.85 to > 71.5 uM). Type of data set: functional. The following applies: time 18-24 hrs.
In data set [3] the test system is Escherichia coli. Description: Antibacterial activity against Escherichia coli ATCC 25922 assessed as bacterial growth inhibition incubated for 18 to 24 hrs by microtiter broth dilution method. Format: functional. The following applies: time 18-24 hrs. In outline:
as §2

The subject of data set [4] is Escherichia coli. Briefly: Antibacterial activity against Escherichia coli ATCC 35150 assessed as bacterial growth inhibition incubated for 18 to 24 hrs by microtiter broth dilution method. The following applies: time 18-24 hrs. Type of data set: functional. In outline:
as §2

For data set [5], the system named is Erythrocyte. Briefly: Hemolytic activity against human red blood cells assessed as concentration required to cause 10% hemoglobin release measured after 1 hr by microplate reader analysis. Format: ADME, cell-based. The gist of the method: (§3)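 Fresh heparinized human RBCs washed three times in 10 mM PBS pH 7.4 and resuspended to about 1% (v/v) (5.4 × 10^8 cells/mL). Mixed 1:1 with peptide in PBS for 1 h at 37 °C, then centrifuged. Supernatant hemoglobin read at A540. PBS set as 0% and 0.1% Triton X-100 as 100% hemolysis. MHC is the concentration causing 10% hemolysis.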

Data set [6] concerns RAW264.7. Briefly: Antiinflammatory activity against mouse RAW264.7 cells assessed as inhibition of LPS-induced TNF-alpha production at 0.5 to 64 uM measured after 24 hrs by […] ELISA. Type of data set: functional, cell-based. The following applies: dose 0.5-64 µM. The gist of the method: as §1
In data set [7] the test system is Staphylococcus aureus. Briefly: Antibacterial activity against Staphylococcus aureus ATCC 29213 assessed as bacterial growth inhibition incubated for 18 to 24 hrs in presence of 1 mM MgCl2 by microtiter broth dilution method (reference value: 0.43 to > 71.5 uM). Type of data set: functional. The following applies: time 18-24 hrs.
For data set [8], the system named is Cell membrane. Description: Induction of inner membrane permeabilization in Escherichia coli O157:H7 CICC 21530 assessed as cytoplasmic beta-galactosidase release at 1 times MIC using ONPG as substrate by […]. Format: subcellular.
Another data set relates to HepG2. Description: Cytotoxicity against human HepG2 cells assessed as reduction in cell viability incubated for 24 hrs by MTT assay. Type of data set: functional, cell-based. In outline: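 HepG2 survival measured by MTT assay over a peptide range of 0.25-64 µM.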
Background: Tetrazolium dyes change colour on reduction, which living cells bring about.

A short description of data set [9]: Therapeutic index, ratio of MHC10 for human RBC to geometric mean of peptide MIC for Staphylococcus aureus ATCC 29213. Type of data set: toxicity. The following applies: human red blood cells (RBC), pooled result: one value given for 9 cell lines, strains, targets or settings, read-out: TI. In outline: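 Therapeutic index = MHC (peptide concentration giving 10% hemolysis of human RBCs, 1 h, 37 °C, A540) divided by geometric mean of MICs from broth microdilution (10^5 CFU/mL in MHB, 37 °C, 18-24 h, OD492).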

Data set [10] relates to RAW264.7. Briefly: Cytotoxicity against mouse RAW264.7 cells assessed as increase in cell viability at 64 uM incubated for 24 hrs by MTT assay relative to control. Type of data set: cell-based. Particulars: raw264.7, 24 h. The gist of the method: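 RAW264.7 macrophages were grown in DMEM with 10% FBS, 2 mM glutamine and penicillin/streptomycin at 37 °C in 5% CO2. Cells seeded at 1.0-2.0 × 10^4 per well and treated with peptide (final 0.25-64 µM) for 24 h at 37 °C. MTT at 0.5 mg/mL added for 4 h, formazan dissolved in DMSO, read at 570 nm.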

Data set [11] has as its system Cell membrane. Briefly: Induction of outer membrane permeabilization in Escherichia coli O157:H7 CICC 21530 assessed as increase in fluorescence intensity by NPN-dye based fluorescence assay. Type of data set: subcellular. The following applies: dose 0.625-7.5 µM.
The subject of data set [12] is Escherichia coli. Briefly: Antibacterial activity against Escherichia coli O157:H7 CICC 21530 assessed as bacterial growth inhibition incubated for 18 to 24 hrs in presence of 4.5 mM KCl by microtiter broth dilution method (reference value: 0.85 to > 71.5 uM). Particulars: time 18-24 hrs. Type of data set: functional.
For data set [13], the system named is Staphylococcus aureus. Description: Antibacterial activity against Staphylococcus aureus ATCC 29213 assessed as bacterial growth inhibition incubated for 18 to 24 hrs in presence of 4.5 mM KCl by microtiter broth dilution method (reference value: 0.43 to > 71.5 uM). Type of data set: functional. The following applies: time 18-24 hrs.
A further data set concerns Bacillus pumilus. Description: Antibacterial activity against Bacillus pumilus CMCC 63202 assessed as bacterial growth inhibition incubated for 18 to 24 hrs by microtiter broth dilution method. The following applies: time 18-24 hrs. Format: functional. In outline:
as §2

Data set [14] deals with Staphylococcus aureus. Description: Antibacterial activity against Staphylococcus aureus GIM 1.160 assessed as bacterial growth inhibition incubated for 18 to 24 hrs by microtiter broth dilution method. Format: functional. Particulars: time 18-24 hrs. The gist of the method: as §2
Data set [15] deals with Staphylococcus aureus. Briefly: Antibacterial activity against Staphylococcus aureus ATCC 29213 assessed as bacterial growth inhibition incubated for 18 to 24 hrs in presence of 6 mM NH4Cl by microtiter broth dilution method (reference value: 0.43 to > 71.5 uM). Type of data set: functional. The following applies: time 18-24 hrs.
In data set [16] the test system is Staphylococcus aureus. Briefly: Bactericidal activity against Staphylococcus aureus ATCC 29213 assessed as bacterial killing at 1 times MIC by time kill assay. The following applies: time 1085.0 min, TDE = time-dependent effect. Format: functional, organism-based. In outline:
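Log-phase S. aureus 29213 exposed to peptide at 1 × MIC in 10 mM PBS pH 7.4 at 37 °C for 0-90 min. Aliquots taken at fixed intervals, diluted and plated on nutrient agar, and colonies counted after 18 h at 37 °C. Average of three independent assays.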

For data set [17], the system named is Staphylococcus aureus. Briefly: Antibacterial activity against Staphylococcus aureus ATCC 29213 assessed as bacterial growth inhibition incubated for 18 to 24 hrs in presence of […] by microtiter broth dilution method (reference value: 0.43 to > 71.5 uM). Type of data set: functional. Particulars: time 18-24 hrs.
For data set [18], the system named is Erythrocyte. Briefly: Hemolytic activity against human red blood cells assessed as hemoglobin release at 64 uM measured after 1 hr by microplate reader analysis. Format: ADME, cell-based. In outline:
as §3

Calls of active or inactive are those of the source.

The MIC is the smallest concentration in the dilution series that meets the test's criterion for growth inhibition. For the substance H-WGRAFRRLVRRLARGLRR-NH2, the minimum inhibitory concentration (MIC) was 3.49 µM with Salmonella paratyphi; 55.8 µM in the data set with Pseudomonas fluorescens; greater than 55.8 µM in the data set with Escherichia coli [2]; 27.9 µM with Escherichia coli [3]; 13.9 µM in the data set on Escherichia coli [4]; 1.74 µM in the data set on Staphylococcus aureus [7]. The minimal inhibitory concentration (MIC) with Escherichia coli [12] is 3.49 µM; with Staphylococcus aureus [13] it was 0.87 µM; with Bacillus pumilus, 55.8 µM; in the data set on Staphylococcus aureus [14], 1.74 µM; in the data set with Staphylococcus aureus [15], 1.74 µM; in the data set with Staphylococcus aureus [17] it was greater than 55.8 µM. Moreover, the Activity entry in the data set with RAW264.7 [1] was “Dose-dependent effect”; with HepG2, “Dose-dependent effect”; in the data set with RAW264.7 [10], 64.79%; in the data set with Cell membrane [11], “Dose-dependent effect”; with Staphylococcus aureus [16], “Tde”; in the data set on Erythrocyte [18], “Non-Toxic”. Further, in the data set with Erythrocyte [5], the MHC10 was greater than 55.78 µM. In the data set on RAW264.7 [6], the result was Active. The outcome with Cell membrane [8] was inactive. For the same substance, the selectivity ratio in data set [9] was 11.8.

For the substance H-WLRAFRRLVRRLARLLRR-NH2, the MIC was 6.65 µM in the data set on Salmonella paratyphi; 53.2 µM with Pseudomonas fluorescens; greater than 53.2 µM in the data set on Escherichia coli [2]; 13.3 µM in the data set on Escherichia coli [3]; 26.6 µM with Escherichia coli [4]; 0.83 µM in the data set on Staphylococcus aureus [7]. Further, the MIC in the data set on Escherichia coli [12] is 1.66 µM; in the data set on Staphylococcus aureus [13] it was 1.66 µM; in the data set on Bacillus pumilus, 26.6 µM; in the data set with Staphylococcus aureus [14] it was 1.66 µM; in the data set on Staphylococcus aureus [15], 1.66 µM; in the data set with Staphylococcus aureus [17], greater than 53.2 µM. For the same substance, the Activity entry in the data set with RAW264.7 [1] was “Dose-dependent effect”; in the data set with HepG2, “Dose-dependent effect”; in the data set with RAW264.7 [10], 48.25%; in the data set with Cell membrane [11] it was “Dose-dependent effect”; in the data set on Staphylococcus aureus [16], “Tde”; with Erythrocyte [18], “Non-Toxic”. Also, the MHC10 in the data set on Erythrocyte [5] stood at 53.18 µM. In the data set on RAW264.7 [6], the outcome was Active. Further, the result in the data set with Cell membrane [8] was inactive. For the same substance, in [9], the selectivity ratio came out at 5.88.
